Reference: PMC7305985 (Molecular cell, 2020)

Tests used:
[1] = test system: KAP1 target genes in HCT116 (CDK9 inhibition); test: RT-qPCR of KAP1 target genes after flavopiridol treatment; format: cell-based; conditions: HCT116, 1 μM, 2 and 4 hr; relative to DMSO, normalized to U6, n=3; Figure 2M
[2] = test system: KAP1 target genes in shKAP1 HCT116 cells; test: Reconstitution assay, RT-qPCR of KAP1 target genes; format: cell-based
[3] = test system: CDK9; test: Co-IP from HCT116 nuclear extracts: CDK9; format: binding; conditions: Figure 6B
Summary of the method: (§1)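 Tagged proteins were expressed in HCT116 cells by transfection for 48 hr. Nuclei were released by hypotonic swelling and 27-gauge needle lysis, then extracted for 45 min at 4°C in buffer C brought to 420 mM NaCl. Chromatin was digested with MNase (5 mM CaCl2, 10 min, 37°C). Clarified extract was bound to StrepTactin agarose for 2 hr at 4°C, washed 4X and eluted with desthiobiotin. Blots loaded 1% input.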

[4] = test system: Pol II (RPB1); test: AP / IP / co-IP from HCT116 nuclear extracts: Pol II; format: binding; conditions: MNase, endogenous IP, Figures 2C, 2D, 6B
Summary of the method: as §1

[5] = test system: CDK9 at KAP1 target gene promoters; test: ChIP-qPCR of CDK9 after reconstitution; format: cell-based; conditions: shKAP1 HCT116 reconstituted, n=3, Figure 6F
Summary of the method: (§2)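 shKAP1 HCT116 cells were transfected with 1 µg epitope-tagged plasmid (PolyJet) and harvested after 48 hr. Cells were crosslinked in 0.5% formaldehyde (10 min, room temperature), quenched with 150 mM glycine and lysed in Farnham buffer at 10×10^6 cells/mL. Beads were washed in RIPA, low-salt, high-salt (500 mM NaCl), LiCl and TE buffers, eluted in NaHCO3/SDS (30 min, 65°C) and de-crosslinked with proteinase K (4 hr, 65°C), then read by qPCR.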

[6] = test system: Pol II at KAP1 target gene promoters; test: ChIP-qPCR of Pol II after reconstitution; format: cell-based; conditions: shKAP1 HCT116 reconstituted, n=3, Figure 6F
Summary of the method: as §2

[7] = test system: SMAD2 at KAP1 target gene promoters; test: ChIP-qPCR of SMAD2 after reconstitution; format: cell-based; conditions: shKAP1 HCT116 reconstituted, n=3, Figure 6F
Summary of the method: as §2

[8] = test system: SMAD2; test: AP / IP / co-IP from HCT116 nuclear extracts: SMAD2; format: binding; conditions: Figures 3G–3I, 6B
Summary of the method: as §1

[9] = test system: KAP1 target gene promoters; test: FLAG ChIP-qPCR of reconstituted KAP1 proteins; format: cell-based; conditions: shKAP1 HCT116, FLAG ChIP-qPCR, % Input, n=3, Figures 5I, 6F
Summary of the method: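 Epitope-tagged KAP1 was re-expressed in shKAP1 HCT116 cells by 1 µg plasmid transfection over 48 hr. Anti-FLAG ChIP used 0.5% formaldehyde crosslinking (10 min) and 150 mM glycine quench. Beads were washed 4 times with each of RIPA, low-salt, high-salt, LiCl and TE buffers. Elution was 30 min at 65°C, de-crosslinking 4 hr at 65°C with proteinase K, and read-out was qPCR.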

Row | Compound | expression of KAP1 target genes after flavopiridol [1] | restoration of KAP1 target gene expression (WT and point mutants) ([2]; shKAP1 HCT116, 48 hr, relative to shNT+GFP, normalized to RPL19, n=3, Figure 5H) | restored expression of all tested genes over GFP-expressing cells ([2]; shKAP1 HCT116, n=3, Figure 6E) | association with CDK9 in nuclear extracts [3] | association with Pol II in nuclear extracts [4] | promoter recruitment of CDK9 [5] | promoter recruitment of Pol II [6] | promoter recruitment of SMAD2 [7] | association with SMAD2 in nuclear extracts [8] | association with SMAD2 in nuclear extracts ([8]; listed as WT KAP1) | localization to KAP1 target gene promoters [9] | localization to KAP1 target gene promoters ([9]; listed as WT KAP1)
1 | CN1CC[C@H](c2c(O)cc(O)c3c(=O)cc(-c4ccccc4Cl)oc23)[C@H](O)C1 [flavopiridol, Flavopiridol] | dampened expression of KAP1 target genes |  |  |  |  |  |  |  |  |  |  | 
2 | KAP1: wild-type KAP1, STREP- or FLAG-tagged |  | restored KAP1 target gene expression | ~ 2 fold | associates with all three factors | co-purifies with both ectopically expressed and endogenous KAP1 | facilitate recruitment of Pol II and CDK9 | facilitate recruitment of Pol II and CDK9 | only facilitated SMAD2 recruitment to C1 (SMAD2+) gene promoters | interactions between ectopically expressed and endogenous proteins | associates with all three factors | able to localize to both C1 (SMAD2+) and C2/C3 (SMAD2-) gene promoters | localized to all tested gene promoters
